According to ChEMBL document CHEMBL2029242 (J Med Chem, 2012):
Activity calls are given as the source filed them. The calls are words filed in the database; no cut-off is given here.

Experiments:
Hs-578T = test: Cytotoxicity against human Hs578T cells expressing wild type BRAF after 72 hrs by cell titer blue assay; format: functional, cell-based
How it was run: (§1)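 Cells were grown in ATCC-recommended media and kept overnight in 0.5% serum. They were then exposed to compound for 72 h, and Cell Titer Blue was added for 3 h. EC50 came from fluorometric concentration−response curves, run in duplicate and repeated at least once.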

COLO 205 = test: Antitumor activity against human COLO205 cells xenografted in athymic nude mouse at 30 mg/kg, po bid for 14 days; format: functional, organism-based; parameters: dose 30 mg/kg
How it was run: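 Athymic nude mice carried subcutaneous flank Colo-205 xenografts (1 × 10^6 cells), randomized at 150−200 mm3 (n = 10/group). Oral dosing BID for 14 days in 22% HPβCD against vehicle controls. Caliper volumes W2(L/2) taken three times weekly. Partial regression: volume fell in ≥3 successive measurements to below the starting volume while the tumor stayed palpable.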

[1] = molecular target: Tyrosine-protein kinase ABL1 (Homo sapiens, UniProt P00519); test: Inhibition of Abl1 in human HEK293 cells after 1 hr by competition binding assay; format: cell-based
How it was run: (§2)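 KINOMEscan competition binding. Binding reactions ran at rt for 1 h. Unbound kinase was captured on an immobilized affinity ligand and quantified by qPCR. Each kinase was tested individually.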

Cytochrome P450 2C9 = Cytochrome P450 2C9 (Homo sapiens, UniProt P11712); test: Inhibition of human CYP2C9; format: ADME
How it was run: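 Pooled human liver microsomes (0.25 mg/mL) with NADPH (1 mM) and five pooled probe substrates (testosterone, diclofenac, dextromethorphan, mephenytoin, phenacetin). Test compound ran at eight concentrations, 0.31−40 μM, 20 min at 37 °C, with pooled control inhibitors in parallel. Isoform-specific metabolites were measured by LC-MS/MS.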

[2] = AUC (infinity) in Sprague-Dawley rat at 10 mg/kg, po; format: ADME, organism-based; parameters: time infinity, dose 10 mg/kg, route oral; conditions: plasma
How it was run: (§3)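 Single-dose PK. Rats: male Sprague−Dawley, jugular-catheterized, 1 mg/kg iv in 3:1 PEG400/water (n = 2) and 10 mg/kg po in Pharmatek #6 (n = 3). Female athymic nude mice: 100 mg/kg po in Pharmatek #6 (n = 3). Beagle dogs and male cynomolgus monkeys (n = 3): crossover, 1 mg/kg iv and 10 mg/kg po in 22% HPβCD, overnight fast. Plasma LC-MS/MS to 24 h; noncompartmental parameters, mean ± SD.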

Mus musculus [3] = test: Toxicity in athymic nude mouse xenografted with human COLO205 cells at 100 mg/kg, po bid for 14 days; format: organism-based, COLO 205; parameters: dose 100 mg/kg, route oral; conditions: in vivo, 336 h
How it was run: (§4)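 Athymic nude mice (20–25 g) were inoculated subcutaneously in the flank with 1×10^6 Colo-205 cells. At 150–200 mm3 they were randomized (n = 10/group) to oral vehicle (22% HPβCD) or 10, 30 or 100 mg/kg BID for 14 days. Calipers were used three times weekly. Body weight and behavior were monitored, with 7–10 days of follow-up after dosing. Partial regression meant volume falling in ≥3 successive measurements, ending below baseline but still palpable.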

[4] = Cmax in athymic nude mouse at 100 mg/kg, po; format: ADME, organism-based; parameters: dose 100 mg/kg, route oral; conditions: in vivo; how it was run: as §3
HCT-116 = test: Cytotoxicity against human HCT116 cells expressing wild type BRAF after 72 hrs by cell titer blue assay; format: functional, cell-based; conditions: HCT-116, 72 h; how it was run: as §1
[5] = Tmax in Sprague-Dawley rat at 10 mg/kg, po; format: ADME, organism-based; parameters: dose 10 mg/kg, route oral; conditions: in vivo
How it was run: (§5)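 Male Sprague-Dawley rats (250–350 g, jugular-catheterized) received a single dose either iv at 1 mg/kg in 3:1 PEG400/water (n = 2) or po at 10 mg/kg in Pharmatek #6 (n = 3). Plasma was sampled at 5 min (iv only), 15 and 30 min, and 1, 2, 4, 6 and 24 h. Samples were analyzed by LC-MS/MS after acetonitrile precipitation. Parameters came from noncompartmental linear-trapezoidal analysis of individual animals.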

Mus musculus [6] = test: Inhibition of BRAF V600E mutant-mediated MEK phosphorylation in human COLO205 cells xenografted in athymic nude mouse at 30 mg/kg, po after 6 hrs; format: functional; conditions: COLO 205, 6 h
How it was run: (§6)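 Mice bearing Colo-205 xenografts got one oral dose in 22% HPβCD; vehicle controls were run. Tumors were collected at time points over 24 h and lysed. pMEK and total MEK in the lysates were measured by immunoblotting and ELISA, and pMEK was normalized to total MEK.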

[7] = Terminal half life in Sprague-Dawley rat at 1 mg/kg, iv and 10 mg/kg, po; format: ADME, organism-based; conditions: in vivo, read-out: beta t1/2 (converted); how it was run: as §5
[8] = Cmax in Sprague-Dawley rat at 10 mg/kg, po; format: ADME, organism-based; parameters: dose 10 mg/kg, route oral; conditions: in vivo; how it was run: as §3
[9] = molecular target: Serine/threonine-protein kinase B-raf (Homo sapiens, UniProt P15056); test: Inhibition of wild type BRAF in human HEK293 cells after 1 hr by competition binding assay; format: cell-based; how it was run: as §2
[10] = Tmax in beagle dog at 10 mg/kg, po; format: ADME, organism-based, Canis lupus familiaris; parameters: dose 10 mg/kg, route oral; conditions: in vivo
How it was run: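 Male non-naive cynomolgus monkeys (2.6–3.4 kg) and beagle dogs (10.3–11.9 kg), n = 3 each, were dosed in a crossover design with a ≥7-day washout. Doses were 10 mg/kg by nasogastric gavage and 1 mg/kg as a saphenous iv bolus, both free base in 22% HPβCD. Animals were fasted overnight until about 4 h post dose. Femoral plasma was sampled from predose to 24 h and analyzed by LC-MS/MS. Parameters came from noncompartmental analysis; mean ± SD reported.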

Mus musculus [11] = test: Inhibition of BRAF V600E mutant-mediated MEK phosphorylation in human COLO205 cells xenografted in athymic nude mouse at 30 mg/kg, po after 2 hrs; format: functional; conditions: COLO 205, 2 h; how it was run: as §6
[12] = Half life in mouse liver microsomes; format: ADME, Microsome
How it was run: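 Pooled liver microsomes (0.5 mg/mL) in 0.1 M phosphate pH 7.4 with 6.5 mM MgCl2 and compound at 1 μM (0.2% DMSO). NADPH (1 mM) started the reaction at 37 °C, with minus-NADPH and testosterone controls. Aliquots taken at 0, 5, 15, 30 and 60 min were quenched in acetonitrile; duplicates.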

Mus musculus [13] = test: Toxicity in athymic nude mouse xenografted with human COLO205 cells at 100 mg/kg, po bid for 14 days measured upto 1 week post dosing; format: organism-based, COLO 205; parameters: dose 100 mg/kg, route oral; conditions: in vivo; how it was run: as §4
[14] = AUC (0 to 24 hrs) in beagle dog at 10 mg/kg, po; format: ADME, organism-based, Canis lupus familiaris; parameters: time < 24 hr, dose 10 mg/kg, route oral; conditions: plasma; how it was run: as §3
[15] = Tmax in athymic nude mouse at 100 mg/kg, po; format: ADME, organism-based; parameters: dose 100 mg/kg, route oral; conditions: in vivo
How it was run: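 Female athymic nude mice (20–25 g, n = 3) received a single oral dose of 100 mg/kg in Pharmatek #6, calculated as free base. Blood was drawn into K3EDTA at 15 and 30 min and at 1, 2, 4, 6 and 24 h. Plasma was analyzed by LC-MS/MS. Parameters came from noncompartmental linear-trapezoidal analysis; mean ± SD reported.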

Liver = test: Intrinsic clearance in dog liver microsomes; format: ADME, Canis lupus familiaris, Microsome
How it was run: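 Pooled liver microsomes (0.5 mg/mL) were premixed with 0.1 M phosphate buffer pH 7.4, 6.5 mM MgCl2 and test compound (1 μM final, 0.2% DMSO). NADPH (1 mM) started the reaction at 37 °C, in duplicate. Minus-NADPH and testosterone controls were included. Aliquots were taken at 0, 5, 15, 30 and 60 min and quenched in acetonitrile containing internal standard.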

[16] = molecular target: Serine/threonine-protein kinase B-raf (Homo sapiens, UniProt P15056, V600E)
Chain of Serine/threonine-protein kinase B-raf (Homo sapiens, UniProt P15056, V600E) (P15056 2-766 V600E limits assumed): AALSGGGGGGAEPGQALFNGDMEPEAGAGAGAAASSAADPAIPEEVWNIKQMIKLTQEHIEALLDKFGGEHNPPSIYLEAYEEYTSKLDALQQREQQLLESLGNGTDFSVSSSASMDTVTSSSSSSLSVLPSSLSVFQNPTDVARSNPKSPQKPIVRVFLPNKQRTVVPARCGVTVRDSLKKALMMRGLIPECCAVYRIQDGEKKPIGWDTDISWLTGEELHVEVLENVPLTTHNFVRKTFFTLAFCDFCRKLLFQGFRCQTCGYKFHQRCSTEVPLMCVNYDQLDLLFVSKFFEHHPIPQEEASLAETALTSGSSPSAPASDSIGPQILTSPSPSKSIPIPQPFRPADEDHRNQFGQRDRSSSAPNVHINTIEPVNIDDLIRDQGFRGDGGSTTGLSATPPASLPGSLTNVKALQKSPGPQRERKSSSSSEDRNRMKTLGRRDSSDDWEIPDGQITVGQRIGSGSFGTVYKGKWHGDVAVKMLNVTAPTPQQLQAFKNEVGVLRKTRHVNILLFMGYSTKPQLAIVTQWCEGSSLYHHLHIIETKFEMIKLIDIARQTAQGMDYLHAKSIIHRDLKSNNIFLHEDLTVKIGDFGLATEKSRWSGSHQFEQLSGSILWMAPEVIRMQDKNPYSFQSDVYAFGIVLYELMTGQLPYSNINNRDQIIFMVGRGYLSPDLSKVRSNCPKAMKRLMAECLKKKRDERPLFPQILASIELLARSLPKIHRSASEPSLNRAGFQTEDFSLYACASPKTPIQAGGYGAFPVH

Chain of Tyrosine-protein kinase ABL1 (P00519 whole entry): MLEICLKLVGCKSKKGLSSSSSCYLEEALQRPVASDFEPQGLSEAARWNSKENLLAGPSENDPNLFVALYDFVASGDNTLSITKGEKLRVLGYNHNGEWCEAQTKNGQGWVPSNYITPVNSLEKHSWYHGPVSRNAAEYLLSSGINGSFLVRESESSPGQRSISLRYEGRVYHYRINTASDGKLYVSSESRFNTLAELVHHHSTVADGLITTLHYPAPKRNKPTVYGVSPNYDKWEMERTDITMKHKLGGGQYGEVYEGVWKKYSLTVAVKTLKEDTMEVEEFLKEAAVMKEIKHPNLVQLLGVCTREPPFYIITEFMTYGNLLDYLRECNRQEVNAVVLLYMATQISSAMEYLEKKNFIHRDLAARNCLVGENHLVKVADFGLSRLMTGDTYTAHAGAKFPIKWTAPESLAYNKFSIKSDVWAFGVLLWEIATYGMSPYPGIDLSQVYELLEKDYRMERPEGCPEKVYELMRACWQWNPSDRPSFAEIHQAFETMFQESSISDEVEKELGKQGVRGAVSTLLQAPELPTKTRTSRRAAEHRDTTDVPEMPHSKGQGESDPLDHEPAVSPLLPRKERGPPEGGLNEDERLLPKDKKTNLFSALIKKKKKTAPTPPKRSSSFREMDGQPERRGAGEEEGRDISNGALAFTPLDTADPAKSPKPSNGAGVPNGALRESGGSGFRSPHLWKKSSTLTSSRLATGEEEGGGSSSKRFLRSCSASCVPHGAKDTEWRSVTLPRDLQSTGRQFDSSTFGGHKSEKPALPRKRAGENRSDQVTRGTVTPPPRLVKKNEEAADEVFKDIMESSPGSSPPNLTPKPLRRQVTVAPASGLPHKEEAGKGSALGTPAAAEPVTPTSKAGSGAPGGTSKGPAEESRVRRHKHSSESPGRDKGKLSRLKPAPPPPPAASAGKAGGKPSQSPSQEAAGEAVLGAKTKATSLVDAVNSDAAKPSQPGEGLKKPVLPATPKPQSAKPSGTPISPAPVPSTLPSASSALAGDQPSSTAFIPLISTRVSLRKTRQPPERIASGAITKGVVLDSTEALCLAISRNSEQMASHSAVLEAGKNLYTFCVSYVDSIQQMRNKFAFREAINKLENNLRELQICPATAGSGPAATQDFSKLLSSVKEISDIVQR
Chain of Cytochrome P450 2C9 (P11712 whole entry, canonical isoform): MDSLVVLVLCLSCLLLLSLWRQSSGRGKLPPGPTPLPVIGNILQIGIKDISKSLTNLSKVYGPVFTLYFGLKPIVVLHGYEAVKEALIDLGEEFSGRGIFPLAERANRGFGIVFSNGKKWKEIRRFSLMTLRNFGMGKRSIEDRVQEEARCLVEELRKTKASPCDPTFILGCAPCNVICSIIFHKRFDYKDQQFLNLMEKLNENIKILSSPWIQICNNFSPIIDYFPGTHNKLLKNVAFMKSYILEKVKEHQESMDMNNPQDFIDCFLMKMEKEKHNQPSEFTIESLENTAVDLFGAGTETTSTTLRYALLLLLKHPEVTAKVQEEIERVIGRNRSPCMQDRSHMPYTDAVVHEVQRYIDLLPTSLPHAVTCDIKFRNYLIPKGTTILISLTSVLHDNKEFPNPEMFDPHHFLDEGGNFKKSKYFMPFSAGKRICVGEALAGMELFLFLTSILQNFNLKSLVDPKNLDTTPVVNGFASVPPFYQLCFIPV
Chain of Serine/threonine-protein kinase B-raf (Homo sapiens, UniProt P15056) (P15056 whole entry): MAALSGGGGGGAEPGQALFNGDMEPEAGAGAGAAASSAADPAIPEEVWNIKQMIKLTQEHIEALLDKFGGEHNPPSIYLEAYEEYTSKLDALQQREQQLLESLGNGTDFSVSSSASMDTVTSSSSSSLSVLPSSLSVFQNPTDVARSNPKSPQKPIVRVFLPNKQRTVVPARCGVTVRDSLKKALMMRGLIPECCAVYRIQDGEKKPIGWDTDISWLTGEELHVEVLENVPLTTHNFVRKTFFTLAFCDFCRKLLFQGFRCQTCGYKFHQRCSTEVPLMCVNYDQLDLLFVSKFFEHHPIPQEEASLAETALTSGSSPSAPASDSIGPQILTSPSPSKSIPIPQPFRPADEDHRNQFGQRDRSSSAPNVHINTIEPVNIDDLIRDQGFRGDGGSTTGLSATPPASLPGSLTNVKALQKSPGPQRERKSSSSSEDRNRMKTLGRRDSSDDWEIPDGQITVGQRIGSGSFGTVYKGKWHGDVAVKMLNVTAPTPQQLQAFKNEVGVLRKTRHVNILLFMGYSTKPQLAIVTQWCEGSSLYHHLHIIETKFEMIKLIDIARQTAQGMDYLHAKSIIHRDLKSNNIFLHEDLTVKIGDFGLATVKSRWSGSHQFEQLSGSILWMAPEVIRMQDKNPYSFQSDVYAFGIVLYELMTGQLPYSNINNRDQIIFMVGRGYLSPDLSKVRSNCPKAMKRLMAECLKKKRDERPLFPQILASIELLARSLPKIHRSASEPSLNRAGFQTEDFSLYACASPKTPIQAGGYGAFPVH

- Kd [1]: 3 nM
- IC50 (Cytochrome P450 2C9): > 10000 nM
- AUC(0-inf) [2]: 74.4 µM·h
- Cmax [4]: 35.6 µM
- Tmax [5]: 2 h
- half-life [7]: 7.8 h
- Cmax [8]: 6.5 µM
- Kd [9]: 36 nM
- Tmax [10]: 2 h
- half-life [12]: > 1 h
- AUC(0-t) at 24 h [14]: 55.1 µM·h
- Tmax [15]: 1.3 h
- CLH (Liver): < 23 µL/min/mg
- Kd [16]: 14 nM
Structure (SMILES): COc1cc2ncnc(Oc3cccc(NC(=O)Nc4cc(C(C)(C)C(F)(F)F)on4)c3)c2cc1OC [CEP-32496]
- EC50 (Hs-578T): 2740 nM
- Activity (COLO 205): Active
- Activity (Mus musculus [3]): Non-toxic
- EC50 (HCT-116): 669 nM
- inhibition in vivo at 30 mg/kg (Mus musculus [6]): 75%
- inhibition in vivo at 30 mg/kg (Mus musculus [11]): 50%
- Activity (Mus musculus [13]): Non-toxic
